{
  "source": "ChEMBL document CHEMBL1135737",
  "about": "“Water stability and cytotoxic activity relationship of a series of ferrocenium derivatives. ESR insights on the radical production during the degradation process” (J Med Chem, 2002)",
  "key": {"[1]": {"system": "MCF7", "experiment": "In vitro cytotoxicity against MCF-7 cell line expressed as percent of viable cells compared to untreated control at a concentration of 10 uM for 24 h", "format": "functional, cell-based", "conditions": "Homo sapiens", "procedure,_shortened": "(§1)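 Viability in MCF-7 cells (DMEM, 25 mM HEPES, 10% FCS, 37 °C, 5% CO2) seeded 250000/well and treated after 24 h for 24 h. Medium then replaced with fresh; MTT formazan read at 570 nm minus 690 nm, 5 days after treatment start. Percent of the untreated control washed at the same time; mean of three independent experiments.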"}, "[2]": {"system": "MCF7", "experiment": "In vitro cytotoxicity against MCF-7 cell line expressed as percent of viable cells compared to untreated control at a concentration of 100 uM for 24 h", "format": "functional, cell-based", "conditions": "Homo sapiens", "procedure,_shortened": "as §1"}, "[3]": {"system": "MCF7", "experiment": "In vitro cytotoxicity against MCF-7 cell line expressed as percent of viable cells compared to untreated control at a concentration of 50 uM for 24 h", "format": "functional, cell-based", "conditions": "Homo sapiens", "procedure,_shortened": "as §1"}, "[4]": {"system": "MCF7", "experiment": "In vitro cytotoxicity against MCF-7 cell line expressed as percent of viable cells compared to untreated control at a concentration of 500 uM for 24 h", "format": "functional, cell-based", "conditions": "Homo sapiens", "procedure,_shortened": "as §1"}, "[5]": {"system": "MCF7", "experiment": "In vitro cytotoxicity of compound against MCF-7 cell line expressed as percent of viable cells compared to untreated control at a concentration of 10 uM", "format": "functional, cell-based", "conditions": "Homo sapiens", "procedure,_shortened": "(§2)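 First screen: exponential-phase MCF-7 cells (DMEM with 25 mM HEPES, 10% FCS, 37 °C, 5% CO2), 250000/well, given the ferrocenium salt 5–500 μM continuously for 48 h from 24 h after seeding. MTT (5 mg/mL in saline) added for 60 min; formazan read at 570 nm with 690 nm correction. Percent viable versus untreated control; mean of three replications.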"}, "[6]": {"system": "MCF7", "experiment": "In vitro cytotoxicity of compound against MCF-7 cell line expressed as percent of viable cells compared to untreated control at a concentration of 100 uM", "format": "functional, cell-based", "conditions": "Homo sapiens", "procedure,_shortened": "as §2"}, "[7]": {"system": "MCF7", "experiment": "In vitro cytotoxicity of compound against MCF-7 cell line expressed as percent of viable cells compared to untreated control at a concentration of 5 uM", "format": "functional, cell-based", "conditions": "Homo sapiens", "procedure,_shortened": "as §2"}, "[8]": {"system": "MCF7", "experiment": "In vitro cytotoxicity of compound against MCF-7 cell line expressed as percent of viable cells compared to untreated control at a concentration of 50 uM", "format": "functional, cell-based", "conditions": "Homo sapiens", "procedure,_shortened": "as §2"}, "[9]": {"system": "MCF7", "experiment": "In vitro cytotoxicity of compound against MCF-7 cell line expressed as percent of viable cells compared to untreated control at a concentration of 500 uM", "format": "functional, cell-based", "conditions": "Homo sapiens", "procedure,_shortened": "as §2"}, "[10]": {"system": "MCF7", "experiment": "In vitro cytotoxicity against MCF-7 cell line as percent of viable cells compared to control at a concentration of 15 uM", "format": "functional, cell-based", "conditions": "Homo sapiens"}, "[11]": {"system": "MCF7", "experiment": "In vitro cytotoxicity against MCF-7 cell line as percent of viable cells compared to control at a concentration of 20 uM", "format": "functional, cell-based", "conditions": "Homo sapiens"}, "[12]": {"system": "MCF7", "experiment": "In vitro cytotoxicity against MCF-7 cell line as percent of viable cells compared to control at a concentration of 30 uM", "format": "functional, cell-based", "conditions": "Homo sapiens"}, "[13]": {"system": "MCF7", "experiment": "In vitro cytotoxicity against MCF-7 cell line as percent of viable cells compared to control at a concentration of 40 uM", "format": "functional, cell-based", "conditions": "Homo sapiens"}, "[14]": {"system": "MCF7", "experiment": "In vitro cytotoxicity against MCF-7 cell line as percent of viable cells compared to control at a concentration of 5 uM", "format": "functional, cell-based", "conditions": "Homo sapiens"}, "[15]": {"system": "MCF7", "experiment": "In vitro cytotoxicity against MCF-7 cell line as percent of viable cells compared to control at a concentration of 10 uM", "format": "functional, cell-based", "conditions": "Homo sapiens"}, "[16]": {"system": "MCF7", "experiment": "Concentration required to reduce to 50% the number of MCF-7 cells with respect to untreated control after exposure to compound for 12 h", "format": "functional, cell-based, Homo sapiens", "procedure,_shortened": "(§3)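 MCF-7 cells (DMEM with 25 mM HEPES, 2 mM L-glutamine, 10% FCS; 37 °C, 5% CO2) in exponential growth, 250000 cells/well, dosed after 24 h at 10, 50, 100, 500 μM for 2, 12, 24 or 48 h. Medium then replaced; MTT read at 570 nm (690 nm background) 5 days from start, versus time-matched washed control. IC50 from three replications.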"}, "[17]": {"system": "MCF7", "experiment": "Concentration required to reduce to 50% the number of MCF-7 cells with respect to untreated control after exposure to compound for 2 h", "format": "functional, cell-based, Homo sapiens", "procedure,_shortened": "as §3"}, "[18]": {"system": "MCF7", "experiment": "Concentration required to reduce to 50% the number of MCF-7 cells with respect to untreated control after exposure to compound for 24 h", "format": "functional, cell-based, Homo sapiens", "procedure,_shortened": "as §3"}, "[19]": {"system": "MCF7", "experiment": "Concentration required to reduce to 50% the number of MCF-7 cells with respect to untreated control after exposure to compound for 48 h", "format": "functional, cell-based, Homo sapiens", "procedure,_shortened": "as §3"}, "[20]": {"system": "MCF7", "experiment": "In vitro cytotoxicity against MCF-7 cell line expressed as percent of viable cells compared to untreated control at a concentration of 20 uM", "format": "functional, cell-based", "conditions": "Homo sapiens", "procedure,_shortened": "(§4)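 Exponential-phase MCF-7 cells, grown in DMEM with 25 mM HEPES, 2 mM L-glutamine and 10% FCS at 37 °C and 5% CO2, were seeded at 250000 cells/well. After 24 h they got a single agent for 24 h at 10, 20, 35, 50 or 70 μM, then fresh medium. Viability was read by MTT (570 nm, 690 nm background) 5 days from treatment start, as % of untreated control.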"}, "[21]": {"system": "MCF7", "experiment": "In vitro cytotoxicity against MCF-7 cell line expressed as percent of viable cells compared to untreated control at a concentration of 35 uM", "format": "functional, cell-based", "conditions": "Homo sapiens", "procedure,_shortened": "as §4"}, "[22]": {"system": "MCF7", "experiment": "In vitro cytotoxicity against MCF-7 cell line expressed as percent of viable cells compared to untreated control at a concentration of 50 uM", "format": "functional, cell-based", "conditions": "Homo sapiens", "procedure,_shortened": "as §4"}, "[23]": {"system": "MCF7", "experiment": "In vitro cytotoxicity against MCF-7 cell line expressed as percent of viable cells compared to untreated control at a concentration of 70 uM", "format": "functional, cell-based", "conditions": "Homo sapiens", "procedure,_shortened": "as §4"}, "[24]": {"system": "MCF7", "experiment": "In vitro cytotoxicity against MCF-7 cell line expressed as percent of viable cells compared to untreated control at a concentration of 10 uM", "format": "functional, cell-based", "conditions": "Homo sapiens", "procedure,_shortened": "as §4"}},
  "data": [
    {"substance": "[sequence] TETRAFLUOROBORATE", "values": [
      {"measurement": "Viable cells", "setting": "[1]", "value": 99, "unit": "%"},
      {"measurement": "Viable cells", "setting": "[2]", "value": 14, "unit": "%"},
      {"measurement": "Viable cells", "setting": "[3]", "value": 64, "unit": "%"},
      {"measurement": "Viable cells", "setting": "[4]", "value": 4, "unit": "%"},
      {"measurement": "Viable cells", "setting": "[5]", "value": 88, "unit": "%"},
      {"measurement": "Viable cells", "setting": "[6]", "value": 10, "unit": "%"},
      {"measurement": "Viable cells", "setting": "[7]", "value": 100, "unit": "%"},
      {"measurement": "Viable cells", "setting": "[8]", "value": 32, "unit": "%"},
      {"measurement": "Viable cells", "setting": "[9]", "value": 11, "unit": "%"},
      {"measurement": "Viable cells", "setting": "[10]", "value": 34, "unit": "%"},
      {"measurement": "Viable cells", "setting": "[11]", "value": 13, "unit": "%"},
      {"measurement": "Viable cells", "setting": "[12]", "value": 7, "unit": "%"},
      {"measurement": "Viable cells", "setting": "[13]", "value": 3, "unit": "%"},
      {"measurement": "Viable cells", "setting": "[14]", "value": 94, "unit": "%"},
      {"measurement": "Viable cells", "setting": "[15]", "value": 88, "unit": "%"}
    ]},
    {"substance": "FERROCENIUM TETRAFLUOROBORATE [listing 1 of 2 here]", "values": [
      {"measurement": "Viable cells", "setting": "[5]", "value": 98, "unit": "%"},
      {"measurement": "Viable cells", "setting": "[6]", "value": 99, "unit": "%"},
      {"measurement": "Viable cells", "setting": "[7]", "value": 100, "unit": "%"},
      {"measurement": "Viable cells", "setting": "[8]", "value": 100, "unit": "%"},
      {"measurement": "Viable cells", "setting": "[9]", "value": 13, "unit": "%"}
    ]},
    {"substance": "FERROCENIUM TETRAFLUOROBORATE [listing 2 of 2 here]", "values": [
      {"measurement": "IC50", "setting": "[16]", "value": 238, "unit": "µM"},
      {"measurement": "IC50", "setting": "[17]", "value": 308, "unit": "µM"},
      {"measurement": "IC50", "setting": "[18]", "value": 256, "unit": "µM"},
      {"measurement": "IC50", "setting": "[19]", "value": 249, "unit": "µM"}
    ]},
    {"substance": "FERROCENIUMBORONIC ACID TETRAFLUOROBORATE", "values": [
      {"measurement": "Viable cells", "setting": "[5]", "value": 101, "unit": "%"},
      {"measurement": "Viable cells", "setting": "[6]", "value": 98, "unit": "%"},
      {"measurement": "Viable cells", "setting": "[7]", "value": 102, "unit": "%"},
      {"measurement": "Viable cells", "setting": "[8]", "value": 101, "unit": "%"},
      {"measurement": "Viable cells", "setting": "[9]", "value": 8, "unit": "%"}
    ]},
    {"substance": "BLEOMYCIN [listing 1 of 2 here]", "values": [
      {"measurement": "IC50", "setting": "[18]", "value": 53, "unit": "µM"}
    ]},
    {"substance": "BLEOMYCIN [listing 2 of 2 here]", "values": [
      {"measurement": "Viable cells", "setting": "[20]", "value": 65, "unit": "%"},
      {"measurement": "Viable cells", "setting": "[21]", "value": 57, "unit": "%"},
      {"measurement": "Viable cells", "setting": "[22]", "value": 48, "unit": "%"},
      {"measurement": "Viable cells", "setting": "[23]", "value": 51, "unit": "%"},
      {"measurement": "Viable cells", "setting": "[24]", "value": 69, "unit": "%"}
    ]},
    {"substance": "1,1'-dimethylferrocenium tetrafluoroborate", "values": [
      {"measurement": "Viable cells", "setting": "[5]", "value": 100, "unit": "%"},
      {"measurement": "Viable cells", "setting": "[6]", "value": 90, "unit": "%"},
      {"measurement": "Viable cells", "setting": "[7]", "value": 99, "unit": "%"},
      {"measurement": "Viable cells", "setting": "[8]", "value": 93, "unit": "%"},
      {"measurement": "Viable cells", "setting": "[9]", "value": 17, "unit": "%"}
    ]},
    {"substance": "DECAMETHYLFERROCENIUM TETRAFLUOROBORATE", "values": [
      {"measurement": "IC50", "setting": "[16]", "value": 74, "unit": "µM"},
      {"measurement": "IC50", "setting": "[17]", "value": 86, "unit": "µM"},
      {"measurement": "IC50", "setting": "[18]", "value": 58, "unit": "µM"},
      {"measurement": "IC50", "setting": "[19]", "value": 35, "unit": "µM"}
    ]},
    {"substance": "[sequence] ACID TETRAFLUOROBORATE", "values": [
      {"measurement": "Viable cells", "setting": "[5]", "value": 98, "unit": "%"},
      {"measurement": "Viable cells", "setting": "[6]", "value": 97, "unit": "%"},
      {"measurement": "Viable cells", "setting": "[7]", "value": 100, "unit": "%"},
      {"measurement": "Viable cells", "setting": "[8]", "value": 97, "unit": "%"},
      {"measurement": "Viable cells", "setting": "[9]", "value": 17, "unit": "%"}
    ]}
  ]
}
